Experimental data reported in ChEMBL document CHEMBL4007449, “Novel multi-substituted benzyl acridone derivatives as survivin inhibitors for hepatocellular carcinoma treatment” (Eur J Med Chem, 2017).

What was measured:
Mus musculus [1] = assay: Toxicity in nude mouse ectopically xenografted with human HepG2 cells assessed as liver weight at 3 mg/kg, ip administered once in 2 days measured after 30 days (reference value: 0.069 to 0.434 g); assay type: organism-based; conditions: in vivo, 720 h
Outline: (§1)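 HepG2 cells implanted subcutaneously in the flanks of nude mice, randomised into groups of 5: blank, 5-FU (25 mg/kg) and test compound hydrochloride at 0.33 or 3 mg/kg, given i.p. once every 2 days. Tumour volume and body weight recorded every 2 days. Mice euthanised on day 30; tumours, liver and spleen weighed and organ indices calculated; tumour growth inhibition derived.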

Mus musculus [2] = assay: Toxicity in nude mouse ectopically xenografted with human HepG2 cells assessed as body weight loss at 0.33 to 3 mg/kg, ip administered once in 2 days measured up to 30 days post dose; assay type: organism-based; conditions: in vivo; outline: as §1
HepG2 [3] = assay: Antitumor activity against human HepG2 cells ectopically xenografted in nude mouse assessed as tumor growth inhibition at 3 mg/kg, ip administered once in 2 days measured after 30 days relative to control; assay type: functional; conditions: read-out: TGI; outline: as §1
Mus musculus [4] = assay: Toxicity in nude mouse ectopically xenografted with human HepG2 cells assessed as liver weight index at 0.33 mg/kg, ip administered once in 2 days measured after 30 days (reference value: 0.0009 to 0.0187); assay type: organism-based; conditions: in vivo, 720 h; outline: as §1
Mus musculus [5] = assay: Toxicity in nude mouse ectopically xenografted with human HepG2 cells assessed as spleen weight at 0.33 mg/kg, ip administered once in 2 days measured after 30 days (reference value: 0.071 to 0.248 g); assay type: organism-based; conditions: in vivo, 720 h; outline: as §1
Mus musculus [6] = assay: Toxicity in nude mouse ectopically xenografted with human HepG2 cells assessed as spleen weight index at 3 mg/kg, ip administered once in 2 days measured after 30 days (reference value: 0.002 to 0.0106); assay type: organism-based; conditions: in vivo, 720 h; outline: as §1
Mus musculus [7] = assay: Toxicity in nude mouse ectopically xenografted with human HepG2 cells assessed as effect on normal behavior at 0.33 to 3 mg/kg, ip administered once in 2 days measured up to 30 days post dose; assay type: organism-based; conditions: in vivo; outline: as §1
Mus musculus [8] = assay: Toxicity in nude mouse ectopically xenografted with human HepG2 cells assessed as liver weight at 0.33 mg/kg, ip administered once in 2 days measured after 30 days (reference value: 0.069 to 0.434 g); assay type: organism-based; conditions: in vivo, 720 h; outline: as §1
Mus musculus [9] = assay: Toxicity in nude mouse ectopically xenografted with human HepG2 cells assessed as spleen weight at 3 mg/kg, ip administered once in 2 days measured after 30 days (reference value: 0.071 to 0.248 g); assay type: organism-based; conditions: in vivo, 720 h; outline: as §1
Mus musculus [10] = assay: Toxicity in nude mouse ectopically xenografted with human HepG2 cells assessed as liver weight index at 3 mg/kg, ip administered once in 2 days measured after 30 days (reference value: 0.0009 to 0.0187); assay type: organism-based; conditions: in vivo, 720 h; outline: as §1
Mus musculus [11] = assay: Toxicity in nude mouse ectopically xenografted with human HepG2 cells assessed as spleen weight index at 0.33 mg/kg, ip administered once in 2 days measured after 30 days (reference value: 0.002 to 0.0106); assay type: organism-based; conditions: in vivo, 720 h; outline: as §1
Mus musculus [12] = assay: Toxicity in ip dosed nude mouse ectopically xenografted with human HepG2 cells assessed as increase in spleen weight administered once in 2 days measured after 30 days; assay type: organism-based; conditions: in vivo, 720 h; outline: as §1
Mus musculus [13] = assay: Toxicity in nude mouse ectopically xenografted with human HepG2 cells assessed as effect on normal growth at 0.33 to 3 mg/kg, ip administered once in 2 days measured up to 30 days post dose; assay type: organism-based; conditions: in vivo; outline: as §1
[14] = Antiproliferative activity against human QGY7701 cells after 48 hrs by MTT assay; assay type: cell-based; conditions: QGY7701, 48 h
Outline: (§2)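 Cells grown in DMEM with 10% FBS at 37 °C, 5% CO2; seeded at 6 × 10^3 cells/well, allowed to attach 12 h, then exposed to compound at final 50, 25, 10, 1 and 0.1 µM for 48 h. MTT (5 mg/mL) added for 4 h, formazan dissolved in DMSO, absorbance read at 490 nm; IC50 taken from the resulting curve.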

[15] = Selectivity index, ratio of IC50 for human QGY7701 cells to IC50 for human HepG2 cells; assay type: functional
Outline: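 Ratio built from MTT IC50 values: QGY-7701 and HepG2 cells in DMEM/10% FBS, seeded at 6 × 10^3 cells/well, attached 12 h, treated 48 h at final 0.1–50 µM, MTT 4 h, DMSO solubilisation, absorbance at 490 nm.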

HepG2 [16] = assay: Antiproliferative activity against human HepG2 cells after 48 hrs by MTT assay; assay type: functional, cell-based; conditions: HepG2, 48 h; outline: as §2
MCF7 = assay: Antiproliferative activity against human MCF7 cells after 48 hrs by MTT assay; assay type: functional, cell-based; conditions: MCF7, 48 h; outline: as §2

Row | Structure (SMILES) | Activity (Mus musculus [1]) [g] | Activity (Mus musculus [2]) | inhibition in vivo at 3 mg/kg (HepG2 [3]) [%] | Activity index (Mus musculus [4]) | Activity (Mus musculus [5]) [g] | Activity index (Mus musculus [6]) | Activity (Mus musculus [7]) | Activity (Mus musculus [8]) [g] | Activity (Mus musculus [9]) [g] | Activity index (Mus musculus [10]) | Activity index (Mus musculus [11]) | Activity (Mus musculus [12]) | Activity (Mus musculus [13]) | IC50 [14] [µM] | Ratio IC50 [15] | IC50 (HepG2 [16]) [µM] | IC50 (MCF7) [µM]
1 | COc1ccc(CNc2ccc(C(=O)NCCCN(C)C)c3[nH]c4c([N+](=O)[O-])cccc4c(=O)c23)cc1.Cl | 0.032 to 0.421 | Non-Toxic | 54 | 0.0016 to 0.0217 | 0.044 to 0.231 | 0.0042 to 0.0162 | Non-Toxic | 0.04 to 0.441 | 0.084 to 0.344 | 0.0025 to 0.0198 | 0.0016 to 0.0113 | Dose-dependent effect | Non-Toxic | – | – | – | –
2 | COc1ccc(CNc2ccc(C(=O)NCCCN(C)C)c3[nH]c4c([N+](=O)[O-])cccc4c(=O)c23)cc1 | – | – | – | – | – | – | – | – | – | – | – | – | – | 40.7 | 11 | 3.56 | 4.4
